Experimental data: ChEMBL document CHEMBL3745635, “Cytotoxic Orbitide from the Latex of Croton urucurana” (J Nat Prod, 2015)
In brackets after ≈: the same amount, converted by molar mass. Residues, ends and D or L forms follow the SMILES beside them.

Assays:
HepG2 = assay: Cytotoxicity against human HepG2 cells assessed as growth inhibition after 48 hrs by sulforhodamine B assay; format: functional; conditions: HepG2, 48 h
Outline: (§1)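 Cells seeded at 7.5 × 10^3 per well. Samples were dissolved in DMSO, aliquoted and stored at −20 °C. GI50 values are means of three independent experiments, each run in triplicate. Doxorubicin served as positive control.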

786-0 = assay: Cytotoxicity against human 786-0 cells assessed as growth inhibition after 48 hrs by sulforhodamine B assay; format: functional; conditions: 786-0, 48 h; outline: as §1
[1] = Cytotoxicity against human PC3 cells assessed as growth inhibition after 48 hrs by sulforhodamine B assay; format: functional; conditions: PC-3, 48 h; outline: as §1
MCF7 = assay: Cytotoxicity against human MCF7 cells assessed as growth inhibition after 48 hrs by sulforhodamine B assay; format: functional; conditions: MCF7, 48 h; outline: as §1
[2] = Cytotoxicity against mouse NIH/3T3 cells assessed as growth inhibition after 48 hrs by sulforhodamine B assay; format: cell-based, NIH3T3; outline: as §1
[3] = Cytotoxicity against human NCI-ADR-RES cells assessed as growth inhibition after 48 hrs by sulforhodamine B assay; format: functional; outline: as §1
HT-29 = assay: Cytotoxicity against human HT-29 cells assessed as growth inhibition after 48 hrs by sulforhodamine B assay; format: functional; conditions: HT-29, 48 h; outline: as §1

Row | Compound | GI50 (HepG2) [µg/mL] | GI50 (786-0) [µg/mL] | GI50 [1] [µg/mL] | GI50 (MCF7) [µg/mL] | GI50 at 48 h [2] [µM] | GI50 [3] [µM] | GI50 (HT-29) [µg/mL]
1 | CC(C)C[C@@H]1NC(=O)[C@H](CO)NC(=O)CNC(=O)[C@H](CC(C)C)NC(=O)[C@H](CC(N)=O)NC(=O)CNC(=O)[C@H](Cc2ccccc2)NC(=O)[C@H](C)NC(=O)CNC1=O (cyclo(AFGNLGSLG)) | 41.3 (≈ 50.6 µM) | 18.7 (≈ 22.9 µM) | 29.8 (≈ 36.5 µM) | 35.5 (≈ 43.4 µM) | > 306 | 4.8 | 37.3 (≈ 45.6 µM)
2 | COc1cccc2c1C(=O)c1c(O)c3c(c(O)c1C2=O)C[C@@](O)(C(=O)CO)C[C@@H]3O[C@H]1C[C@H](N)[C@H](O)[C@H](C)O1 [DOXORUBICIN] | 0.25 (≈ 0.46 µM) | 0.15 (≈ 0.276 µM) | 0.22 (≈ 0.405 µM) | 0.07 (≈ 0.129 µM) | 4 | 5.1 | 0.85 (≈ 1.56 µM)
